The source made the active and inactive calls. No cut-off for these calls is given here. Where only a bound is given, the exact number is not on record here.

This note sets out measurements from ChEMBL document CHEMBL1128298, “Synthesis and evaluation of pharmacological and pharmacokinetic properties of monopropyl analogs of 5-, 7-, and 8-[[(trifluoromethyl)sulfonyl]oxy]-2-aminotetralins: central dopamine and serotonin receptor activity” (J Med Chem, 1995).

In data set [1] the target is T1, 5-hydroxytryptamine receptor 1A (Mus musculus, UniProt Q64264).
T1 sequence (Q64264 whole entry): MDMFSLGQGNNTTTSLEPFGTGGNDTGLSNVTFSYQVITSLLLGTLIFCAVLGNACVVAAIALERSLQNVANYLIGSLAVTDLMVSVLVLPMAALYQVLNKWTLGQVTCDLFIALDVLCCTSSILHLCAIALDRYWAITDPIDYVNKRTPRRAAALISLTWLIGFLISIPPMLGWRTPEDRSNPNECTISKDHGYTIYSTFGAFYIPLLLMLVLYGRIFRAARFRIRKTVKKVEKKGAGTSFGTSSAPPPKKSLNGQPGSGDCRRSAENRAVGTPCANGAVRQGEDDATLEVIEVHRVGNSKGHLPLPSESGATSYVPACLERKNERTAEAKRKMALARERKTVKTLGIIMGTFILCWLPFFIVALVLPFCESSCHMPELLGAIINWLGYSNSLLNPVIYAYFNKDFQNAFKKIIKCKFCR
Description: In vitro binding affinity towards 5-hydroxytryptamine 1A receptor by using [3H]-8-OH-DPAT as radioligand. The method, boiled down: (§1)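 Radioligand competition binding at cloned mammalian receptors expressed in CHO-K1 cells, 1 h at room temperature, pH 7.4. Ligands: 5-HT1A [3H]-8-OH-DPAT 1 nM in 50 mM Tris/10 mM MgCl2. 5-HT1Dα/β [3H]-5-HT 1.7 nM in Tris/MgCl2/EDTA/0.1% ascorbate. D2 [3H]U86170 1 nM in 20 mM HEPES/10 mM MgSO4. D3 [3H]spiperone 0.5 nM in HEPES/MgCl2/NaCl/EDTA. Filtration and scintillation counting; 11 concentrations in duplicate; IC50 by nonlinear fit converted to Ki via Cheng–Prusoff.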

In data set [2] the target is T2, 5-hydroxytryptamine receptor 1D (Homo sapiens, UniProt P28221). Description: In vitro binding affinity towards 5-hydroxytryptamine 1D receptor alpha by using [3H]-5-HT as radioligand.
T2 sequence (P28221 whole entry): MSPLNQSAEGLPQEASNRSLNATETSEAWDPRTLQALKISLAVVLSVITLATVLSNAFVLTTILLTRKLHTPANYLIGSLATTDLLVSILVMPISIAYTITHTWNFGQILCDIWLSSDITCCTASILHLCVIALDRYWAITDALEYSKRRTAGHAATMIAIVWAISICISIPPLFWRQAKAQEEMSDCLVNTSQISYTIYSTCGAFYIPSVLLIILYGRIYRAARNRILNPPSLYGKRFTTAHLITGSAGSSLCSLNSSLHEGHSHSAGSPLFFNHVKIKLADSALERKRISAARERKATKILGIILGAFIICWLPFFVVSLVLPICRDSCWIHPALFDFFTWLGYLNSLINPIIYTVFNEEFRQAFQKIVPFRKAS
Data set [3] addresses T2, 5-hydroxytryptamine receptor 1D. The experiment in a line: In vitro binding affinity towards 5-HT1D alpha receptor by using [3H]5-HT as radioligand. The method, boiled down: as §1
Data set [4] addresses T3, D(2) dopamine receptor (Homo sapiens, UniProt P14416). Description: In vitro binding affinity towards dopamine D2 receptor by using [3H]U-86170 as radioligand. The method, boiled down:
as §1

For another data set, the target named is D(3) dopamine receptor (Homo sapiens, UniProt P35462). Description: In vitro binding affinity towards Dopamine receptor D3 by using [3H]spiperone as radioligand. Summed up: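 Radioligand competition binding at cloned mammalian receptors expressed in CHO-K1 cells, 1 h at room temperature, pH 7.4. D2 [3H]U86170 1 nM in 20 mM HEPES/10 mM MgSO4. D3 [3H]spiperone 0.5 nM in HEPES/MgCl2/NaCl/EDTA. Filtration and scintillation counting; 11 concentrations in duplicate; IC50 by nonlinear fit converted to Ki via Cheng–Prusoff.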
D(3) dopamine receptor, sequence (P35462 whole entry): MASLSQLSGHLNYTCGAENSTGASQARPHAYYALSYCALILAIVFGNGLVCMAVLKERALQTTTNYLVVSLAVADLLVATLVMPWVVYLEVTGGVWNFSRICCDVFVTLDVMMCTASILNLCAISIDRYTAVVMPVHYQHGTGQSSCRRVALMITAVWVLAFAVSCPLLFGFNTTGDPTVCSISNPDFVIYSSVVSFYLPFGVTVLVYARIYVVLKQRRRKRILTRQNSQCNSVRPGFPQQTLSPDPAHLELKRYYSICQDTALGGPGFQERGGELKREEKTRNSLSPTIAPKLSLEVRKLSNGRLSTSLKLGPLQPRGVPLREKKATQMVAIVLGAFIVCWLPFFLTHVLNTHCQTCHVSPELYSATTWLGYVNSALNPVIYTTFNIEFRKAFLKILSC

Data set [5] deals with Rattus norvegicus. Description: uM/kg. It counts as functional.
The species named for data set [6] is Rattus norvegicus. The experiment in a line: post-synaptic activity was determined by locomotor activity (LMA) in reserpine pretreated rats and no. of counts/30 min was reported (***p<0.005). It counts as functional.
Data set [7] deals with Rattus norvegicus. Description: (§2) […] decrease in the accumulation of 5-HTP (5-uM/Kg. It counts as functional, organism-based.
The subject of data set [8] is Rattus norvegicus. Description: […] decrease in the accumulation of DOPA (3,4-dihydroxyphenylalanine) in rat striatal brain;Inactive at 50 uM/Kg. It counts as functional, organism-based. Summed up: (§3)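 Male Sprague-Dawley rats (200–300 g) pretreated with reserpine 5 mg/kg sc 18 h before test drug. Test drug sc 60 min and NSD 1015 30 min before decapitation. DOPA and 5-HTP in limbic, striatal and hemispheral brain areas determined by HPLC with electrochemical detection. ED50 (µmol/kg) is the dose producing half-maximal decrease, from sigmoidal fit to dose–response curves, with 95% confidence limits.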

For data set [9], the system named is Rattus norvegicus. The experiment in a line: […] decrease in the accumulation of DOPA (3,4-dihydroxyphenylalanine) in rat limbic brain;Inactive at 50 uM/Kg. It counts as functional, organism-based. Summed up: as §3
For data set [10], the system named is Rattus norvegicus. The data set is described as §2. It counts as functional, organism-based. The source holds these as a separate data set.
The subject of data set [11] is Rattus norvegicus. The experiment in a line: […] decrease in the accumulation of DOPA (3,4-dihydroxyphenylalanine) in rat hemispheral brain;Inactive at 50 uM/Kg. It counts as functional, organism-based. The method, boiled down:
as §3

Data set [12] has as its target T2, 5-hydroxytryptamine receptor 1D. Description: In vitro binding affinity towards 5-hydroxytryptamine 1D receptor alpha by using [3H]5-HT as radioligand.
The target in data set [13] is T3, D(2) dopamine receptor.
In data set [14] the target is T3, D(2) dopamine receptor. Description: In vitro binding affinity towards Dopamine receptor D2 by using [3H]spiperone as radioligand.
Data set [15] can be described thus: Oral bioavailability in rat. It counts as ADME, organism-based. To be noted: in vivo. The method, boiled down:
(§4)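 Rats with arterial catheters, dosed 24 h after surgery. Dosing po by gavage after 18 h fast, or iv; doses 25 µmol/kg po and 5 µmol/kg iv. Blood sampled 5 min–12 h and analysed by GC-MS after dichloromethane extraction at pH 11, in duplicate. Bioavailability from po/iv AUC ratio; half-life estimated graphically from the elimination phase after oral dosing.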

Data set [16] in a line: Plasma half life was determined in rats. It counts as ADME, organism-based. To be noted: rat. Summed up:
as §4

The species entered for data set [17] is Rattus norvegicus. Description: post-synaptic activity was determined by locomotor activity (LMA) in Non pretreated rats. It counts as functional. The method, boiled down: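 Nonpretreated male Sprague-Dawley rats; test drug sc in the neck or po by gavage, n = 4. Placed singly in photocell motility meters immediately after dosing; activity recorded for 30 min. Results expressed as percent of saline controls.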

In data set [18] the test system is Rattus norvegicus. Description: […] decrease in the accumulation of 5-HTP (5-Hydroxytryptophan) in non pretreated rat striatal brain at dose 0.25 umol/kg. It counts as functional. Further details: scale not given: the % may be the effect or the level left. Summed up: (§5)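 Male Sprague-Dawley rats (200–300 g) without reserpine. Test drug sc, or po by gavage after 18 h fast. NSD 1015 decarboxylase inhibition before decapitation. DOPA and 5-HTP in limbic and striatal regions measured by HPLC-electrochemical detection. Results given as percent of saline controls, mean ± SEM, n = 16 controls and 4 treated.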

The test system of data set [19] is Rattus norvegicus. Description: […] decrease in the accumulation of DOPA (3,4-dihydroxyphenylalanine) in non pretreated rat striatal brain at dose 0.25 umol/kg. Further details: scale not given: the % may be the effect or the level left. It counts as functional. The method, boiled down: as §5
In data set [20] the test system is Rattus norvegicus. The experiment in a line: […] decrease in the accumulation of DOPA (3,4-dihydroxyphenylalanine) in rat striatal brain; partial response at 50 uM/Kg. It counts as functional, organism-based. Summed up: as §3
Data set [21] relates to Rattus norvegicus. The experiment in a line: […] decrease in the accumulation of 5-HTP (5-Hydroxytryptophan) in non pretreated rat limbic brain at dose 0.25 umol/kg. It counts as functional. Further details: scale not given: the % may be the effect or the level left. Summed up:
as §5

Data set [22] relates to Rattus norvegicus. The experiment in a line: […] decrease in the accumulation of DOPA (3,4-dihydroxyphenylalanine) in non pretreated rat limbic brain at dose 0.25 umol/kg. It counts as functional. Further details: scale not given: the % may be the effect or the level left. The method, boiled down:
as §5

Data set [23] relates to Rattus norvegicus. Description: […] decrease in the accumulation of DOPA (3,4-dihydroxyphenylalanine) in rat limbic brain; partial response at 50 uM/Kg. It counts as functional, organism-based. The method, boiled down: as §3
Data set [24] is filed under the species Rattus norvegicus. Description: […] decrease in the accumulation of 5-HTP (5-Hydroxytryptophan) in rat hemispheral brain. It counts as functional. The method, boiled down: as §3
Data set [25] has as its system Rattus norvegicus. The experiment in a line: […] decrease in the accumulation of DOPA (3,4-dihydroxyphenylalanine) in rat hemispheral brain; partial response at 50 uM/Kg. It counts as functional, organism-based. Summed up:
as §3

Data set [26] is filed under the species Rattus norvegicus. Description: […] decrease in the accumulation of 5-HTP (5-Hydroxytryptophan) in rat striatal brain. It counts as functional. The method, boiled down:
as §3

Data set [27] relates to Rattus norvegicus. Description: behavioral syndrome(flat body posture and forepaw treading) at 0.25 µmol/kg.
Data set [28] relates to Rattus norvegicus. Description: behavioral syndrome(flat body posture and forepaw treading) at 0.25 umol/Kg.
Data set [29] can be described thus: Plasma clearance was determined for the compound in rats. It counts as ADME, organism-based. To be noted: rat. The method, boiled down: as §4

T3 sequence (P14416 whole entry): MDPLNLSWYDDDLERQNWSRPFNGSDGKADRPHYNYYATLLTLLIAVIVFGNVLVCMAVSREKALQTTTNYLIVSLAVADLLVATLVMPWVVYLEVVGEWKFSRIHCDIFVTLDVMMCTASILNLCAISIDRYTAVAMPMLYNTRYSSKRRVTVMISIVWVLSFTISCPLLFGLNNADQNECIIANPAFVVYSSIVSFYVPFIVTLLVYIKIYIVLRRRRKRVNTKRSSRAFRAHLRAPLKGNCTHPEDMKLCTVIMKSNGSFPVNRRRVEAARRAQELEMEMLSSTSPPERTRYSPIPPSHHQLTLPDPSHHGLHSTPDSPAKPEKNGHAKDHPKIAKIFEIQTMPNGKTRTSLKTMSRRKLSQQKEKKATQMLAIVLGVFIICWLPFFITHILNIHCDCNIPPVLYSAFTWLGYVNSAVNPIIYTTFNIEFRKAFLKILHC

As usually defined, the Ki is a dissociation constant, usually derived from enzyme kinetics or from competition with a known ligand. The term ED50 denotes the dose at which the effect has come halfway, by size or by number of responders. With `CCCN[C@@H]1CCc2ccc(OS(=O)(=O)C(F)(F)F)cc2C1.Cl`, the Ki in data set [1] was found to be 222 nM; in data set [2] it was 340 nM; in data set [3] it was 125 nM; on D(2) dopamine receptor [4] it was 50 nM; at D(3) dopamine receptor, 359 nM. For the same compound, the “No. of rats displaying DA syndrome” value with Rattus norvegicus [5] was determined as 4. Besides, the Counts/30 min in the data set listed under Rattus norvegicus [6] was 2153. Also, the ED50 entry in the data set on Rattus norvegicus [7] and in the data set on Rattus norvegicus [10] was “Weak activity” throughout. Also, the ED50 result in the data set on Rattus norvegicus [8], in the data set with Rattus norvegicus [9] and with Rattus norvegicus [11] was “inactive” in each case.
Take `CCCNC1CCc2cccc(OS(=O)(=O)C(F)(F)F)c2C1` (racemic): the Ki was 2.8 nM in data set [1]; 15 nM in data set [12]; 108 nM at D(2) dopamine receptor [13]; 691 nM at D(3) dopamine receptor; > 413 nM on D(2) dopamine receptor [14].
Usually bioavailability stands for the share of a dose that reaches the circulation, judged against a reference dose that is usually intravenous. Broadly, the half-life is the time in which the quantity being followed falls by half. Take `CCCN(CCC)[C@@H]1CCc2cccc(O)c2C1`: affinity in [1] was put at a Ki of 0.5 nM. The bioavailability in data set [15] was determined as 2.4%. Moreover, the half-life in data set [16] stood at 1.2 h. Also, the “Locomotor activity (% of saline control)” value in the data set listed under Rattus norvegicus [17] is on record as 64%. In addition, the “No. of rats displaying DA syndrome” value in the data set on Rattus norvegicus [5] is listed as 0. Besides, the Control in the data set with Rattus norvegicus [18] was determined as 48%; in the data set with Rattus norvegicus [19], 80%; with Rattus norvegicus [21], 50%; with Rattus norvegicus [22], 94%. Moreover, the ED50 result was “Weak activity” in the data set with Rattus norvegicus [20]; “Weak activity” in the data set with Rattus norvegicus [23]; 0.05 µmol/kg in the data set filed under Rattus norvegicus [24]; “Weak activity” with Rattus norvegicus [25]; 0.047 µmol/kg in the data set listed under Rattus norvegicus [26]. Moreover, the “No. of rats with 5-HT syndrome” value with Rattus norvegicus [27] and in the data set on Rattus norvegicus [28] was 4 each time.
The clearance is the rate of elimination divided by the concentration. For the compound `CCCN(CCC)C1CCc2cccc(OS(=O)(=O)C(F)(F)F)c2C1` (racemic), the Ki in [1] is 0.8 nM; in data set [2] it was 127 nM; in [12] it was 12 nM; on D(2) dopamine receptor [13], 62 nM; at D(3) dopamine receptor it was 273 nM; on D(2) dopamine receptor [14] it was > 413 nM. In [29], the clearance is 57 mL/min/kg. This compound also registered a bioavailability in data set [15] of 11.2%. This compound also showed a half-life in data set [16] of 1.5 h. The ED50 result is “Weak activity” with Rattus norvegicus [20], “Weak activity” in the data set with Rattus norvegicus [23], 13.8 µmol/kg in the data set filed under Rattus norvegicus [24] and “Weak activity” with Rattus norvegicus [25].
